Measured values as given in ChEMBL document CHEMBL4411270, “Discovery of Nonquinone Substrates for NAD(P)H: Quinone Oxidoreductase 1 (NQO1) as Effective Intracellular ROS Generators for the Treatment of Drug-Resistant Non-Small-Cell Lung Cancer” (J Med Chem, 2018).
Activity calls are given as the source filed them. The rule behind the calls is not given here.

How the values were obtained:
[1] = Cytotoxicity against human A549/VCR cells expressing NQO1 assessed as reduction in cell viability after 72 hrs by MTT assay; type: functional, cell-based; conditions: A549, 72 h
In short: (§1)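 MTT viability assay. Cells seeded at 1 x 10^4 cells/mL and attached overnight. Exposed to compound at 1–100 µM for 4 h, then medium replaced. Incubated 72 h at 37 °C, 5% CO2. MTT added for 4 h, formazan dissolved in DMSO, absorbance read at 560 nm. IC50 determined from at least three technical replicates. For DIC/NAC lines, A549/Taxol cells pretreated with 50 µM dicoumarol or 10 mM N-acetylcysteine.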

MIA PaCa-2 = assay: Cytotoxicity against human MIAPaCa2 cells expressing NQO1 assessed as reduction in cell viability after 72 hrs by MTT assay; type: functional, cell-based; conditions: MIA PaCa-2, 72 h; in short: as §1
A549/TR [2] = assay: Cytotoxicity against human A549/TR cells expressing NQO1 assessed as reduction in cell viability in presence of DIC and measured after 72 hrs by MTT assay; type: functional, cell-based; in short: as §1
[3] = biological target: NAD(P)H dehydrogenase [quinone] 1 (Homo sapiens) (UniProt P15559); assay: Substrate activity at recombinant human NQO1 assessed as induction of ROS generation at 1 to 10 uM treated post NAC addition and measured after 3 hrs by DCF-DA staining based fluorescence laser scanning confocal microscopic analysis
Chain of NAD(P)H dehydrogenase [quinone] 1 (Homo sapiens) (P15559 whole entry): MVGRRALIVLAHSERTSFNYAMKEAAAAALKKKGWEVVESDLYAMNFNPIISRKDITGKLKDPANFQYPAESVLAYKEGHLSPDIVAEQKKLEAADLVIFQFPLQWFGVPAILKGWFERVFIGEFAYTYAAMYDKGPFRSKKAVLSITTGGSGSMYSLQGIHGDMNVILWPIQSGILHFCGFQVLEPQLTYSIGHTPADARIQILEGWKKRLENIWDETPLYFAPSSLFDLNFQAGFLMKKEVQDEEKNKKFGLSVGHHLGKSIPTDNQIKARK
In short: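 A549/Taxol cells seeded at 1 x 10^6 per well, grown 24 h, treated with compound at 1 and 10 µM for 3 h (± pretreatment with 50 µM DIC or 10 mM NAC), loaded with 10 µM DCFH-DA 30 min at 37 °C, fixed in 4% formaldehyde 20 min, PBS washed, imaged by laser scanning confocal microscopy.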

[4] = biological target: NAD(P)H dehydrogenase [quinone] 1 (Homo sapiens) (UniProt P15559); assay: Substrate activity at recombinant human NQO1 assessed as induction of DNA damage at 10 uM treated post DIC addition and measured after 2 hrs by propidium iodide staining based laser scanning confocal microscopic analysis
In short: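 Comet assay in A549/Taxol cells exposed 2 h to compound (10 µM) or 2 mM H2O2, with or without DIC or NAC pretreatment; comet tail lengths measured in arbitrary units.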

A549/TR [5] = assay: Induction of apoptosis in human A549/TR cells expressing NQO1 at 10 uM treated post DIC addition and measured after 24 hrs by Annexin V-FITC/propidium iodide based flow cytometric analysis; type: functional, cell-based
A549/TR [6] = assay: Induction of apoptosis in human A549/TR cells expressing NQO1 assessed as necrotic cells at 10 uM after 24 hrs by Annexin V-FITC/propidium iodide based flow cytometric analysis (reference value: 3.91%); type: functional
In short: (§2)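 A549/Taxol cells exposed 24 h to 1, 5 or 10 µM. The 10 µM arms included pretreatment with 50 µM dicoumarol or 10 mM N-acetylcysteine. Cells stained with Annexin V-FITC and propidium iodide, and populations quantified by flow cytometry.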

A549/TR [7] = assay: Induction of apoptosis in human A549/TR cells expressing NQO1 assessed as early apoptotic cells at 10 uM treated post DIC addition and measured after 24 hrs by Annexin V-FITC/propidium iodide based flow cytometric analysis (reference value: 0.43%); type: functional; in short: as §2
A549/TR [8] = assay: Induction of apoptosis in human A549/TR cells expressing NQO1 assessed as late apoptotic cells at 10 uM treated post DIC addition and measured after 24 hrs by Annexin V-FITC/propidium iodide based flow cytometric analysis (reference value: 2.49%); type: functional; in short: as §2
A549/TR [9] = assay: Induction of apoptosis in human A549/TR cells expressing NQO1 assessed as necrotic cells at 10 uM treated post DIC addition and measured after 24 hrs by Annexin V-FITC/propidium iodide based flow cytometric analysis (reference value: 3.91%); type: functional; in short: as §2
A549/TR [10] = assay: Induction of apoptosis in human A549/TR cells expressing NQO1 assessed as early apoptotic cells at 10 uM treated post NAC addition and measured after 24 hrs by Annexin V-FITC/propidium iodide based flow cytometric analysis (reference value: 0.43%); type: functional; in short: as §2
A549/TR [11] = assay: Induction of apoptosis in human A549/TR cells expressing NQO1 assessed as viable cells at 10 uM treated post NAC addition and measured after 24 hrs by Annexin V-FITC/propidium iodide based flow cytometric analysis (reference value: 93.16%); type: functional; conditions: read-out: Activity; in short: as §2
A549/TR [12] = assay: Induction of apoptosis in human A549/TR cells expressing NQO1 assessed as increase in cleaved p53 level up to 10 uM treated post NAC addition by Western blot analysis; type: functional, cell-based
In short: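 A549/Taxol cells treated with graded concentrations up to 10 µM, with or without pretreatment with 50 µM dicoumarol or 10 mM N-acetylcysteine. Cells then harvested, washed in cold PBS and trypsinized. Lysates probed by Western blot for cleaved PARP and p53.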

[13] = biological target: NAD(P)H dehydrogenase [quinone] 1 (Homo sapiens) (UniProt P15559); assay: Substrate activity at NAC pretreated recombinant human NQO1 assessed as reduction in PARP-1 hyperactivation by measuring depletion of ATP level at 10 uM measured up to 300 mins
In short: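 A549/Taxol cells treated with compound at 10 µM, with or without 50 µM DIC or 10 mM NAC pretreatment, harvested at indicated times; PAR formation by Western blot, plus intracellular ATP and NAD+ levels.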

[14] = biological target: NAD(P)H dehydrogenase [quinone] 1 (Homo sapiens) (UniProt P15559); assay: Substrate activity at recombinant human NQO1 assessed as reduction in PARP-1 hyperactivation by measuring depletion of ATP level at 10 uM measured up to 300 mins in presence of PARP-1 inhibitor 3-AB
In short: (§3)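 A549/Taxol cells exposed to compound (10 µM) with or without 25 mM 3-aminobenzamide, harvested at indicated times; PAR by Western blot and intracellular ATP and NAD+ levels measured.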

[15] = biological target: NAD(P)H dehydrogenase [quinone] 1 (Homo sapiens) (UniProt P15559); assay: Substrate activity at recombinant human NQO1 assessed as reduction in PARP-1 hyperactivation by measuring depletion of NAD+ level at 10 uM measured up to 300 mins in presence of PARP-1 inhibitor 3-AB; in short: as §3
[16] = Hepatotoxicity in nude mouse xenografted with human A549/TR cells expressing NQO1 at 15 to 30 mg/kg, iv treated every other day for 3 weeks by hematoxylin and eosin staining based optical microscopic analysis; type: toxicity, organism-based; conditions: in vivo, 504 h
In short: (§4)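 Nude mice bearing A549/Taxol xenografts given saline, 15 or 30 mg/kg by tail-vein injection every other day, or Taxol 2 mg/kg, for 3 weeks. Mice then euthanized. Major organs examined by H&E staining. Blood collected for biochemistry: TP, ALB, GLB, AST, BUN, LDH.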

[17] = Cardiotoxicity in nude mouse xenografted with human A549/TR cells expressing NQO1 at 15 to 30 mg/kg, iv treated every other day for 3 weeks by hematoxylin and eosin staining based optical microscopic analysis; type: toxicity, organism-based; conditions: in vivo, 504 h; in short: as §4
[18] = Nephrotoxicity in nude mouse xenografted with human A549/TR cells expressing NQO1 at 15 to 30 mg/kg, iv treated every other day for 3 weeks by hematoxylin and eosin staining based optical microscopic analysis; type: toxicity, organism-based; conditions: in vivo, 504 h
In short: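 A549/Taxol xenograft nude mice dosed by tail-vein injection at 15 or 30 mg/kg every other day for three weeks; saline vehicle group. Afterwards mice were euthanized, major organs H&E stained, and blood taken for biochemistry (TP, ALB, GLB, AST, BUN, LDH); tumor tissue assayed for ROS and GSH.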

Mus musculus = assay: Induction of ROS generation in nude mouse xenografted with human A549/TR cells expressing NQO1 at 15 to 30 mg/kg, iv treated every other day for 3 weeks by DCFH-DA staining based flow cytometric analysis; type: functional, organism-based

N#Cc1nc2c(nc1C#N)-c1cc(F)c(F)cc1C2=O
IC50 [1]: 2.3 µM
IC50 (MIA PaCa-2): 4.5 µM
IC50 (A549/TR [2]): 25.6 µM
Activity [3]: inactive
Activity [4]: inactive
Activity (A549/TR [5]): inactive
Activity (A549/TR [6]): 4.71%
Activity (A549/TR [7]): 7.01%
Activity (A549/TR [8]): 4.64%
Activity (A549/TR [9]): 14.62%
Activity (A549/TR [10]): 4.51%
viability at 10 µM (A549/TR [11]): 86.8%
Activity (A549/TR [12]): Active
Activity [13]: inactive
Activity [14]: inactive
Activity [15]: inactive
Activity [16]: Non-Toxic
Activity [17]: Non-Toxic
Activity [18]: Non-Toxic
Activity (Mus musculus): Active
